pIC50: −log10 of the molar value. “Also recorded” adds a separate entry of the source. Positions of bridges follow the written chain, without caps; N, C: chain ends. Residues, ends and D or L forms follow the SMILES beside them.
Tests used:
[1] = system: m1.7-4 chimera (hNav1.7 with DII + DIII + DIV S3–S4 of hNav1.5); assay: Whole-cell patch clamp, HEK293 cells, chimera M1.7-4; format: cell-based, human; conditions: read-out: estimated IC50, room temperature, data points mean ± S.E., 3–5 cells
[2] = system: hNav1.5 chimeras with S3–S4 fragments replaced by those from hNav1.7; assay: Loss-of-function assay, whole-cell patch clamp, hNav1.5 chimeras; format: cell-based, human; conditions: 1 μM, HEK293
[3] = system: m1.7-1 chimera (hNav1.7 with DII/S3–S4 of hNav1.5); assay: Whole-cell patch clamp, HEK293 cells, chimera M1.7-1; format: cell-based, human; conditions: read-out: estimated IC50, room temperature, data points mean ± S.E., 3–5 cells
[4] = system: m1.5-2 chimera (hNav1.5 with DIII/S3–S4 of hNav1.7); assay: Whole-cell patch clamp, HEK293 cells, chimera M1.5-2; format: cell-based, human; conditions: read-out: estimated IC50, room temperature, data points mean ± S.E., 3–5 cells
[5] = system: hNav1.7 chimeras with S3–S4 fragments replaced by those from hNav1.5; assay: Gain-of-function assay, whole-cell patch clamp, hNav1.7 chimeras; format: cell-based, human; conditions: 1 μM, HEK293
WT-rNav1.3 = assay: Whole-cell patch clamp, WT-rNav1.3; format: cell-based; conditions: 50 μM SSCM-1
Procedure, shortened: (§1)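 Whole-cell recording at room temperature. Peptide stock was 1 mM in double-distilled water, stored in aliquots at −20°C, then diluted to the stated test concentration.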

wild type hNav1.5 = wild type hNav1.5 (Homo sapiens, UniProt Q14524); assay: Whole-cell patch clamp, HEK293 cells, wild type hNav1.5; format: cell-based
Procedure, shortened: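 HEK293 cells expressing hNav1.5, grown in DMEM with 10% FBS (5% CO2, 37°C). Pipette solution: 140 mM CsF, 10 mM NaCl, 1 mM EGTA, 10 mM HEPES, pH 7.3. Bath solution: 140 mM NaCl, 3 mM KCl, 1 mM MgCl2, 1 mM CaCl2, 10 mM HEPES, pH 7.3. Run at room temperature. Peptide stock 1 mM in ddH2O. Concentration–response curves used points as mean ± S.E. from 3–5 cells.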

[6] = system: TTX-R currents expressed on DRG cells; assay: Whole-cell patch clamp, TTX-R currents on DRG cells; format: cell-based; conditions: 10 μM SSCM-1, containing 200 μM TTX
WT-rNav1.4 = assay: Whole-cell patch clamp, WT-rNav1.4; format: cell-based; conditions: 50 μM SSCM-1
Procedure, shortened: as §1

[7] = system: M1.4-1 chimera (rNav1.4 with DII/S3–S4 of hNav1.5); assay: Gain-of-function assay, whole-cell patch clamp, chimera M1.4-1; format: cell-based
[8] = system: M1.5-5 chimera (hNav1.5 with DII/S3–S4 of rNav1.4); assay: Loss-of-function assay, whole-cell patch clamp, chimera M1.5-5; format: cell-based; conditions: 50 μM SSCM-1

Sequence of wild type hNav1.5 (Q14524 whole entry): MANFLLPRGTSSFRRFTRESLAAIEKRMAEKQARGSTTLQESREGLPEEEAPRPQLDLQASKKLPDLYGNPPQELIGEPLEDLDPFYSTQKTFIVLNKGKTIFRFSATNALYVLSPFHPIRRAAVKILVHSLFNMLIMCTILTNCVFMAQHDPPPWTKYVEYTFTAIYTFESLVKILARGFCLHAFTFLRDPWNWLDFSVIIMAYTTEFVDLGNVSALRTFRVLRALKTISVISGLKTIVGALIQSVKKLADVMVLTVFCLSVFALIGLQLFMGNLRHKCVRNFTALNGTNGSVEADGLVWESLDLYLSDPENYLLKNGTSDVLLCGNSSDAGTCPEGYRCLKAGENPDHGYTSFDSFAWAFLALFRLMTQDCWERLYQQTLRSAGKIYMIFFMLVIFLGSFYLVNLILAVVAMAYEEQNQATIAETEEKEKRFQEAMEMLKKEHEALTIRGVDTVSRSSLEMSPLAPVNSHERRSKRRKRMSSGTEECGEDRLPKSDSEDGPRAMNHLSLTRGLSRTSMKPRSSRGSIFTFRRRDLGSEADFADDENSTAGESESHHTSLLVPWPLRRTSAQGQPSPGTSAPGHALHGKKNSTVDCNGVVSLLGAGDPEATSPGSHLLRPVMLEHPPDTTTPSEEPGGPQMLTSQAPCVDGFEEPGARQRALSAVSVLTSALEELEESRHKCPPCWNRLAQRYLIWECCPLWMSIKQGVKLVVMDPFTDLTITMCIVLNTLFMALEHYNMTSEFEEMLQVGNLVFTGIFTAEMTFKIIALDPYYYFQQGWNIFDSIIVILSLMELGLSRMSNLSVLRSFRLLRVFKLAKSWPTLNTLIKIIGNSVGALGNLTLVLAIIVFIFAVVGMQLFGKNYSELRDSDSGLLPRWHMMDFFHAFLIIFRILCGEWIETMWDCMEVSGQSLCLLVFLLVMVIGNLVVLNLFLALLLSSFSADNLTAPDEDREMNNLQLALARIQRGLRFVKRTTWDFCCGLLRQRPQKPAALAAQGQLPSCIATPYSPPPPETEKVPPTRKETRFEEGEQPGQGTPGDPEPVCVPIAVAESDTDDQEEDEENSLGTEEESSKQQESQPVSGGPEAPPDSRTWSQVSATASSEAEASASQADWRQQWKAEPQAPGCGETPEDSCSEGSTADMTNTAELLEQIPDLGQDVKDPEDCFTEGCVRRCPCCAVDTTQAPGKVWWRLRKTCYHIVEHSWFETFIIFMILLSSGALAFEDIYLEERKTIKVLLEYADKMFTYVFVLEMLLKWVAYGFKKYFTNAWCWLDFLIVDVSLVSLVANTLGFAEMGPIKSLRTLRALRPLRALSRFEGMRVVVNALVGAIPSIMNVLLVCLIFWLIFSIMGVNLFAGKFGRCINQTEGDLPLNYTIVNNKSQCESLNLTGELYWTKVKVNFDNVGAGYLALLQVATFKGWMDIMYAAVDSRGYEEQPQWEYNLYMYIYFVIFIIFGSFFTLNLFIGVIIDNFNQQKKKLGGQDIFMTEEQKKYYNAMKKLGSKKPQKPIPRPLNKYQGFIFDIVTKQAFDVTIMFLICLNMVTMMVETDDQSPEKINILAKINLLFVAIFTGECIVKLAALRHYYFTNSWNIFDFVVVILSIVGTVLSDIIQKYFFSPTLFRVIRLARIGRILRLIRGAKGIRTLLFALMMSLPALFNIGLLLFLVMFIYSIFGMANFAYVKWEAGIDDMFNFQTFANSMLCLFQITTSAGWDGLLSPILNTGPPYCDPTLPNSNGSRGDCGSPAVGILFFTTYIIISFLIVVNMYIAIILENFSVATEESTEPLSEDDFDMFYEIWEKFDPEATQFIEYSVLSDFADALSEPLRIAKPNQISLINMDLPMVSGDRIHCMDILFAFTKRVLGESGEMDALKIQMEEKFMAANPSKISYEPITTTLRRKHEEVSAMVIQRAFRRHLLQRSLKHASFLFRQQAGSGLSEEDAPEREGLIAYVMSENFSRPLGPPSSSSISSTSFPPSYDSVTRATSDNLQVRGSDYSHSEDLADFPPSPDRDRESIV

SMILES	pIC50 [1]	Sensitivity to JZTX-III inhibition of hNav1.5 chimeras [2]	pIC50 [3]	pIC50 [4]	Sensitivity to JZTX-III of hNav1.7 chimeras [5]	inhibitory effect on rNav1.3 currents, in words (WT-rNav1.3)	pIC50 (wild type hNav1.5)	inhibition at 10 µM (wild type hNav1.5; HEK293, read-out: inhibition of wild type hNav1.5 currents) [%]	inhibition of TTX-R currents, in words [6]	inhibitory effect on rNav1.4 currents, in words (WT-rNav1.4)	inhibition of chimera M1.4-1 currents ([7]; 50 μM SSCM-1) [%]	inhibitory effect on chimeric rNav1.4 (M1.4-1) currents, in words ([7]; gain-of-function)	inhibition of chimera M1.5-5 currents [8]
CC(C)[C@H](NC(=O)[C@H](C)NC(=O)[C@@H]1CSSC[C@@H]2NC(=O)[C@@H]3CCCN3C(=O)[C@@H]3CCCN3C(=O)[C@H](CCCCN)NC(=O)CNC(=O)[C@H](CCCNC(=N)N)NC(=O)CNC(=O)[C@@H]3CSSC[C@H](NC(=O)[C@H](C)NC(=O)[C@H](Cc4ccc(O)cc4)NC(=O)CNC(=O)[C@H](CCCCN)NC(=O)[C@H](CSSC[C@H](NC(=O)[C@H](CCC(=O)O)NC(=O)CNC(=O)[C@@H](N)CC(=O)O)C(=O)NCC(=O)NCC(=O)N[C@@H](Cc4ccccc4)C(=O)N[C@@H](Cc4c[nH]c5ccccc45)C(=O)N[C@@H](Cc4c[nH]c5ccccc45)C(=O)N[C@@H](CCCCN)C(=O)N3)NC2=O)C(=O)N[C@@H](CO)C(=O)N[C@@H](CCCCN)C(=O)N[C@@H]([C@@H](C)O)C(=O)N[C@@H](Cc2c[nH]c3ccccc23)C(=O)NCC(=O)N[C@@H](Cc2c[nH]c3ccccc23)C(=O)N1)C(=O)N[C@@H](CCC(=O)O)C(=O)N[C@@H](C)C(=O)N1CCC[C@H]1C(=O)O [JZTX-III, jingzhaotoxin-III] (H-DGECGGFWWKCGRGKPPCCKGYACSKTWGWCAVEAP-OH; disulfide 4-19, 11-24, 18-31; N-terminus and C-terminus assumed)	6.32	lost its sensitivity to JZTX-III inhibition	6.13	5.98	gained partial sensitivity to JZTX-III	–	–	–	–	–	–	–	–
CC[C@H](C)[C@H](NC(=O)CNC(=O)[C@@H](NC(=O)[C@H](CCCNC(=N)N)NC(=O)[C@@H](NC(=O)[C@H](CO)NC(=O)[C@H](CC(N)=O)NC(=O)[C@H](CCCCN)NC(=O)[C@H](Cc1ccc(O)cc1)NC(=O)[C@H](CCCCN)NC(=O)[C@@H](N)CCSC)[C@@H](C)O)C(C)C)C(=O)N[C@@H](CC(=O)O)C(=O)N[C@H](C(=O)NCC(=O)N[C@@H](CO)C(=O)N[C@H](C(=O)N[C@@H](CCC(=O)O)C(=O)N[C@@H](CC(C)C)C(=O)N[C@@H](CCC(=O)O)C(=O)N[C@@H](CC(C)C)C(=O)N[C@@H](CCC(N)=O)C(=O)N[C@@H](CCSC)C(=O)N[C@@H](CC(N)=O)C(=O)N[C@@H](CCCNC(=N)N)C(=O)N[C@@H](CCCNC(=N)N)C(=O)N[C@@H](Cc1ccc(O)cc1)C(=O)O)[C@@H](C)CC)[C@@H](C)O [SSCM-1, Screened-Sodium-Channel-Interacting peptide-1] (H-MKYKNSTRVGIDTGSIELELQMNRRY-OH)	–	–	–	–	–	subtle inhibitory activity; also recorded: almost no detectable inhibitory effect	~5.54	> 90	subtle inhibitory activity; also recorded: could not inhibit TTX-R currents	subtle inhibitory activity; also recorded: almost no detectable inhibitory effect	15	a detectable inhibitory effect	about 15%
